Data as given in PMC4233149 (Clinical cancer research : an official journal of the …, 2014).
Marks after values point to notes of the source that are not given here.

Assay: Phase I safety and tolerability, weekly
Assay type: in vivo, human
Method in brief: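 Oral weekly dose escalation followed a 3+3 design (planned 90, 135, 200, 300mg, intermediate doses allowed), then a modified toxicity-probability-interval confirmation stage. A DLT was any drug-related CTCAE v3.0 ≥G4 hematological, ≥G3 febrile neutropenia or ≥G3 non-hematological toxicity. Safety visits, glucose, C-peptide and HbA1c monitoring followed a fixed schedule; AEs were graded by CTCAE v3.0.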

[1] = 200mg QW, G3, cycle 1, dose-limiting toxicity

NC1(c2ccc(-c3nc4ccn5c(=O)[nH]nc5c4cc3-c3ccccc3)cc2)CCC1 [MK-2206]
65.7%-166.6: C-peptide level increase during first cycle (range) (QW schedule, 4 patients with increase)
12.1%: drug-related headaches, patients (QW schedule, 4/33) | drug-related increased alanine aminotransferase levels, patients (QW schedule, 4/33) | drug-related pruritus, patients (QW schedule, 4/33)
3 patients: DLTs resolved with sequelae of dry skin (QW schedule, of 10 patients with DLTs)
Three: patients who discontinued for drug-related AEs (QW schedule, G3 rash, G3 complete atrioventricular block, G1 rash (n=1 each))
0 (0): Diarrhea, number of AEs (200mg QW, G3, cycle 1) | Dry skin, number of AEs (200mg QW, G3, cycle 1) | Dysgeusia, number of AEs (200mg QW, G3, cycle 1) | Fatigue, number of AEs (200mg QW, G3, cycle 1) | Nausea, number of AEs (200mg QW, G3, cycle 1) | Pruritus, number of AEs (200mg QW, G3, cycle 1) | Stomatitis, number of AEs (200mg QW, G3, cycle 1) | Vomiting, number of AEs (200mg QW, G3, cycle 1) | Anorexia, number of AEs (250mg QW, G1, all cycles) | Dermatitis acneiform, number of AEs (250mg QW, G1, all cycles) | Diarrhea, number of AEs (250mg QW, G1, all cycles) | Dysgeusia, number of AEs (250mg QW, G1, all cycles) | Fatigue, number of AEs (250mg QW, G1, all cycles) | Nausea, number of AEs (250mg QW, G1, all cycles) | Pruritus, number of AEs (250mg QW, G1, all cycles) | Vomiting, number of AEs (250mg QW, G1, all cycles) | Anorexia, number of AEs (250mg QW, G1, cycle 1) | Dermatitis acneiform, number of AEs (250mg QW, G1, cycle 1) | Diarrhea, number of AEs (250mg QW, G1, cycle 1) | Dysgeusia, number of AEs (250mg QW, G1, cycle 1) | Fatigue, number of AEs (250mg QW, G1, cycle 1) | Nausea, number of AEs (250mg QW, G1, cycle 1) | Pruritus, number of AEs (250mg QW, G1, cycle 1) | Vomiting, number of AEs (250mg QW, G1, cycle 1) | Anorexia, number of AEs (250mg QW, G2, all cycles) | Dermatitis acneiform, number of AEs (250mg QW, G2, all cycles) | Diarrhea, number of AEs (250mg QW, G2, all cycles) | Dry skin, number of AEs (250mg QW, G2, all cycles) | Dysgeusia, number of AEs (250mg QW, G2, all cycles) | Fatigue, number of AEs (250mg QW, G2, all cycles) | Nausea, number of AEs (250mg QW, G2, all cycles) | Pruritus, number of AEs (250mg QW, G2, all cycles) | Stomatitis, number of AEs (250mg QW, G2, all cycles) | Vomiting, number of AEs (250mg QW, G2, all cycles) | Anorexia, number of AEs (250mg QW, G2, cycle 1) | Dermatitis acneiform, number of AEs (250mg QW, G2, cycle 1) | Diarrhea, number of AEs (250mg QW, G2, cycle 1) | Dry skin, number of AEs (250mg QW, G2, cycle 1) | Dysgeusia, number of AEs (250mg QW, G2, cycle 1) | Fatigue, number of AEs (250mg QW, G2, cycle 1) | Nausea, number of AEs (250mg QW, G2, cycle 1) | Pruritus, number of AEs (250mg QW, G2, cycle 1) | Stomatitis, number of AEs (250mg QW, G2, cycle 1) | Vomiting, number of AEs (250mg QW, G2, cycle 1) | Anorexia, number of AEs (250mg QW, G3, all cycles) | Dermatitis acneiform, number of AEs (250mg QW, G3, all cycles) | Diarrhea, number of AEs (250mg QW, G3, all cycles) | Dry skin, number of AEs (250mg QW, G3, all cycles) | Dysgeusia, number of AEs (250mg QW, G3, all cycles) | Fatigue, number of AEs (250mg QW, G3, all cycles) | Nausea, number of AEs (250mg QW, G3, all cycles) | Pruritus, number of AEs (250mg QW, G3, all cycles) | Stomatitis, number of AEs (250mg QW, G3, all cycles) | Vomiting, number of AEs (250mg QW, G3, all cycles) | Anorexia, number of AEs (250mg QW, G3, cycle 1) | Dermatitis acneiform, number of AEs (250mg QW, G3, cycle 1) | Diarrhea, number of AEs (250mg QW, G3, cycle 1) | Dry skin, number of AEs (250mg QW, G3, cycle 1) | Dysgeusia, number of AEs (250mg QW, G3, cycle 1) | Fatigue, number of AEs (250mg QW, G3, cycle 1) | Nausea, number of AEs (250mg QW, G3, cycle 1) | Pruritus, number of AEs (250mg QW, G3, cycle 1) | Stomatitis, number of AEs (250mg QW, G3, cycle 1) | Vomiting, number of AEs (250mg QW, G3, cycle 1) | Anorexia, number of AEs (300mg QW, G1, all cycles) | Dermatitis acneiform, number of AEs (300mg QW, G1, all cycles) | Diarrhea, number of AEs (300mg QW, G1, all cycles) | Dry skin, number of AEs (300mg QW, G1, all cycles) | Pruritus, number of AEs (300mg QW, G1, all cycles) | Stomatitis, number of AEs (300mg QW, G1, all cycles) | Vomiting, number of AEs (300mg QW, G1, all cycles) | Anorexia, number of AEs (300mg QW, G1, cycle 1) | Dermatitis acneiform, number of AEs (300mg QW, G1, cycle 1) | Diarrhea, number of AEs (300mg QW, G1, cycle 1) | Dry skin, number of AEs (300mg QW, G1, cycle 1) | Pruritus, number of AEs (300mg QW, G1, cycle 1) | Stomatitis, number of AEs (300mg QW, G1, cycle 1) | Vomiting, number of AEs (300mg QW, G1, cycle 1) | Anorexia, number of AEs (300mg QW, G2, all cycles) | Dermatitis acneiform, number of AEs (300mg QW, G2, all cycles) | Diarrhea, number of AEs (300mg QW, G2, all cycles) | Dry skin, number of AEs (300mg QW, G2, all cycles) | Dysgeusia, number of AEs (300mg QW, G2, all cycles) | Fatigue, number of AEs (300mg QW, G2, all cycles) | Nausea, number of AEs (300mg QW, G2, all cycles) | Pruritus, number of AEs (300mg QW, G2, all cycles) | Vomiting, number of AEs (300mg QW, G2, all cycles) | Anorexia, number of AEs (300mg QW, G2, cycle 1) | Dermatitis acneiform, number of AEs (300mg QW, G2, cycle 1) | Diarrhea, number of AEs (300mg QW, G2, cycle 1) | Dry skin, number of AEs (300mg QW, G2, cycle 1) | Dysgeusia, number of AEs (300mg QW, G2, cycle 1) | Fatigue, number of AEs (300mg QW, G2, cycle 1) | Nausea, number of AEs (300mg QW, G2, cycle 1) | Pruritus, number of AEs (300mg QW, G2, cycle 1) | Vomiting, number of AEs (300mg QW, G2, cycle 1) | Anorexia, number of AEs (300mg QW, G3, all cycles) | Dermatitis acneiform, number of AEs (300mg QW, G3, all cycles) | Diarrhea, number of AEs (300mg QW, G3, all cycles) | Dry skin, number of AEs (300mg QW, G3, all cycles) | Dysgeusia, number of AEs (300mg QW, G3, all cycles) | Fatigue, number of AEs (300mg QW, G3, all cycles) | Nausea, number of AEs (300mg QW, G3, all cycles) | Pruritus, number of AEs (300mg QW, G3, all cycles) | Stomatitis, number of AEs (300mg QW, G3, all cycles) | Vomiting, number of AEs (300mg QW, G3, all cycles) | Anorexia, number of AEs (300mg QW, G3, cycle 1) | Dermatitis acneiform, number of AEs (300mg QW, G3, cycle 1) | Diarrhea, number of AEs (300mg QW, G3, cycle 1) | Dry skin, number of AEs (300mg QW, G3, cycle 1) | Dysgeusia, number of AEs (300mg QW, G3, cycle 1) | Fatigue, number of AEs (300mg QW, G3, cycle 1) | Nausea, number of AEs (300mg QW, G3, cycle 1) | Pruritus, number of AEs (300mg QW, G3, cycle 1) | Stomatitis, number of AEs (300mg QW, G3, cycle 1) | Vomiting, number of AEs (300mg QW, G3, cycle 1)
2 (2): Rash (all rash terms collated), number of AEs (300mg QW, G2, all cycles) | Rash (all rash terms collated), number of AEs (300mg QW, G2, cycle 1)
< 7%: post-cycle 1 HbA1c values (QW schedule, all patients assessed)
1: Stomatitis, number of AEs (250mg QW, G1, cycle 1) | Rash (all rash terms collated), number of AEs (250mg QW, G2, cycle 1)
66.7%: drug-related AEs, patients (QW schedule, 22/33)
45.5%: drug-related fatigue, patients (QW schedule, 15/33)
15.2%: drug-related stomatitis, patients (QW schedule, 5/33)
4 of 6: patients with increased C-peptide levels during first cycle (QW schedule, patients assessed)
2^c (2): Rash (all rash terms collated), number of AEs (250mg QW, G3, all cycles) | Rash (all rash terms collated), number of AEs (250mg QW, G3, cycle 1, dose-limiting toxicity)
57.6%: elevated blood glucose levels, patients (QW schedule, 19/33)
1^c (1): Dermatitis acneiform, number of AEs [1]
3^c (3): Rash (all rash terms collated), number of AEs [1] | Rash (all rash terms collated), number of AEs (300mg QW, G3, all cycles) | Rash (all rash terms collated), number of AEs (300mg QW, G3, cycle 1, dose-limiting toxicity)
1 (1): Dysgeusia, number of AEs (300mg QW, G1, all cycles) | Fatigue, number of AEs (300mg QW, G1, all cycles) | Nausea, number of AEs (300mg QW, G1, all cycles) | Dysgeusia, number of AEs (300mg QW, G1, cycle 1) | Fatigue, number of AEs (300mg QW, G1, cycle 1) | Nausea, number of AEs (300mg QW, G1, cycle 1) | Stomatitis, number of AEs (300mg QW, G2, all cycles) | Stomatitis, number of AEs (300mg QW, G2, cycle 1)
24.2%: drug-related vomiting, patients (QW schedule, 8/33)
3.0%: G1 hyperglycemia, patients (QW schedule, following 1 cycle, 1/33)
42.4%: drug-related rash, patients (QW schedule, 14/33)
1 to 2 weeks: time to full resolution of DLTs from onset (QW schedule, 7 of 10 patients with DLTs)
21.2%: drug-related decreased appetite, patients (QW schedule, 7/33)
27.3%: drug-related diarrhea, patients (QW schedule, 9/33) | drug-related nausea, patients (QW schedule, 9/33)
2: Stomatitis, number of AEs (250mg QW, G1, all cycles) | Rash (all rash terms collated), number of AEs (250mg QW, G2, all cycles)
